Experiment [1] deals with SCF^Fbx4 (Fbx4-dependent TRF1 ubiquitination) (UniProt P54274). In words: In vitro TRF1 ubiquitination assay. The experiment is classed as biochemical. Conditions: versus wild-type peptide (IC50 = 205.9 µM). The procedure, abridged:
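TRF1ΔMyb (E. coli; Ni-NTA, tag cleaved, gel filtration, Mono-Q/Mono-S) was prelabelled with GST-cyclin B/Cdk1 in 50 mM Tris pH 8.0, 10 mM MgCl2, 10 mM ATP and 2 µCi [γ-33P]ATP for 1 hr, then kinase-depleted on glutathione resin. It was incubated with E1, UbcH5a, SCFFbx4, ubiquitin, methylated ubiquitin, energy-regenerating system and increasing peptide at 30°C for 2.5 hrs. SDS-PAGE and phosphorimaging followed. IC50 came from loss of polyubiquitination.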

For experiment [2], the system named is SCF^Skp2 (p27 ubiquitination). In words: In vitro p27 ubiquitination assay. The experiment is classed as biochemical. Conditions: E1, hCdc34 (E2), Cks1, p27 phosphorylated by cyclin E-Cdk2, SCF^Skp2; 2 hrs, 30°C; Figure S3.
Experiment [3] deals with T1, TRF1_(TRFH) (residues 58-268) (UniProt P54274 58-268).
T1 sequence (looked up): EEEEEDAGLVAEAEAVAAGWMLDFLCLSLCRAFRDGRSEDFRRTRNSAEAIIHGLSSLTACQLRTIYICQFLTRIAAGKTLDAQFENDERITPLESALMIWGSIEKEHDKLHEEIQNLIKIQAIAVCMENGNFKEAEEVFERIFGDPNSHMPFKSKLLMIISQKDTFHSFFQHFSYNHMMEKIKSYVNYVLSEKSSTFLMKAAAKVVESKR
In words: fluorescence polarisation.

Where a SMILES comes first, the peptide text is derived from it. Where no end group is shown, it is not given here. A value given as a limit tells only on which side of the number the result lay.

`CC[C@H](C)[C@H](NC(=O)[C@@H]1CCCN1C(=O)[C@@H](N)CCSC)C(=O)N[C@@H](Cc1ccccc1)C(=O)N[C@@H](Cc1c[nH]c2ccccc12)C(=O)N[C@@H](CCCCN)C(=O)N[C@@H](Cc1ccccc1)C(=O)N[C@@H](Cc1c[nH]cn1)C(=O)N[C@@H](CCCNC(=N)N)C(=O)N[C@@H](CCSC)C(=O)N[C@@H](CO)C(=O)N[C@@H](CCCCN)C(=O)N[C@@H](CCSC)C(=O)NCC(=O)N[C@H](C(=O)NCC(N)=O)[C@@H](C)O` [Design 1] (H-MPIFWKFHRMSKMGTG-NH2): the “decrease of IC50 compared to wild-type peptide” value in experiment [1] is “more than 6 fold”. In addition, the “effect on the ubiquitination of p27” value in experiment [2] is listed as “no effect”.

In experiment [3], SMTWRGKPAHMIFGKM-NH2 (also: 7-hydroxycoumarin-3-carboxylic acid label, position not given here) [Control 1] gave a Kd of more than 250 µM.

In the case of KKMDVCGGLSD-NH2 (also: 7-hydroxycoumarin-3-carboxylic acid label, position not given here) [Control 2], the Kd in experiment [3] is more than 10000 µM.

In turn, MPCFYLAHEL-NH2 (also: 7-hydroxycoumarin-3-carboxylic acid label, position not given here) [Wild-Type peptide (Fbx4 residues 339-348)] showed a Kd in experiment [3] of 41.8 µM.

In turn, MPIFWKFHRMSKMGTG-NH2 (designed binder, also: 7-hydroxycoumarin-3-carboxylic acid label, position not given here) [Design 1] registered a Kd in experiment [3] of 23.3 µM.

In experiment [3], MPIAWKFHRMSKMGTG-NH2 (designed binder, also: 7-hydroxycoumarin-3-carboxylic acid label, position not given here) [Design 2] came in with a Kd of 47.8 µM.

On to MPIFWKAHRMSKMGTG-NH2 (designed binder, also: 7-hydroxycoumarin-3-carboxylic acid label, position not given here) [Design 3], for which the Kd in experiment [3] turned out to be 17.3 µM.

The values above are taken from paper PMC4028150 (Chembiochem : a European journal of chemical biology, 2013).
